From ChEMBL document CHEMBL2396586, “Discovery of non-LBD inhibitor for androgen receptor by structure-guide design” (Bioorg Med Chem Lett, 2013)

Assays:
Androgen receptor = molecular target: T1, Androgen receptor (Homo sapiens, UniProt P10275); experiment: Inhibition of androgen receptor in human LNCAP cells after 1 day by luciferase reporter gene assay; format: cell-based
T1 sequence (P10275 whole entry): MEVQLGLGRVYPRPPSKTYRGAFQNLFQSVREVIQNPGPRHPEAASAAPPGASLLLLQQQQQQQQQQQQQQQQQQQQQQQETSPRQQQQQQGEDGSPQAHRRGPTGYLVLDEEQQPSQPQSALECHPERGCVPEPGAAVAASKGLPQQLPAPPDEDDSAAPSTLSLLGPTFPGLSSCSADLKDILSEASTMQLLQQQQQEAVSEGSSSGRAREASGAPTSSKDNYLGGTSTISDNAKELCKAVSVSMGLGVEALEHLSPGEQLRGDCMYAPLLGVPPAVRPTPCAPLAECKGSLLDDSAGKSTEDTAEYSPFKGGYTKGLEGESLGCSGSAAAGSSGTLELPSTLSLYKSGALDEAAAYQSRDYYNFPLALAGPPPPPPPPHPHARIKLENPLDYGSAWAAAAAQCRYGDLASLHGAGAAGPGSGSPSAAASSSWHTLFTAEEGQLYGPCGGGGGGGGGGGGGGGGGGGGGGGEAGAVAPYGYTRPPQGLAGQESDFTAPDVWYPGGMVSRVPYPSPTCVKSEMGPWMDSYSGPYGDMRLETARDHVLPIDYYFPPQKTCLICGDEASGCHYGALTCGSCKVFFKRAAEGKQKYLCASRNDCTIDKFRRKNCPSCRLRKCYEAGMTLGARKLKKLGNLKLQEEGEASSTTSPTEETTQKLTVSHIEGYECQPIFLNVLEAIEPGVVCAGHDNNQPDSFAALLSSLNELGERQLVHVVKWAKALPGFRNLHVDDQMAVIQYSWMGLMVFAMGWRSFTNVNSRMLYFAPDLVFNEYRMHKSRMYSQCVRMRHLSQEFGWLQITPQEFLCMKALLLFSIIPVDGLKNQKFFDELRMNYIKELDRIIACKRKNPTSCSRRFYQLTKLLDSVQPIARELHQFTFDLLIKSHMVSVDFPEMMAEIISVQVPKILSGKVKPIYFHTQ

LNCaP = experiment: Cytotoxicity against human LNCAP cells assessed as cell viability after 2 days by cell counting method; format: functional, cell-based; conditions: 48 h
Outline: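 LNCap cells were grown in RPMI1640 with 10% FBS and penicillin/streptomycin at 37 °C in 5% CO2. They were seeded at 4 × 10³ cells/well, left 24 h, then exposed to compounds for 2 days. Viability was read by CCK-8 absorbance, in triplicate.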

[1] = Oral bioavailability in Sprague-Dawley rat at 2.5 mg/kg; format: ADME, organism-based; conditions: in vivo
Outline: (§1)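 Male Sprague-Dawley rats, n = 3 per route, were given 2.5 mg/kg by either intravenous or oral dosing. Plasma concentration–time profiles were followed, and PK parameters were derived from them, with AUC taken over 0–72 h and also to infinity.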

[2] = Mean residence time in Sprague-Dawley rat at 2.5 mg/kg, po; format: ADME, organism-based; set-up: dose 2.5 mg/kg, route oral; conditions: in vivo; outline: as §1
[3] = Mean residence time in Sprague-Dawley rat at 2.5 mg/kg, iv; format: ADME, organism-based; set-up: dose 2.5 mg/kg, route intravenous; conditions: in vivo; outline: as §1
[4] = Volume of distribution at steady state in Sprague-Dawley rat at 2.5 mg/kg, iv; format: ADME, organism-based; set-up: dose 2.5 mg/kg, route intravenous; conditions: in vivo, read-out: Vdss; outline: as §1
[5] = Blood clearance in Sprague-Dawley rat at 2.5 mg/kg, iv; format: ADME, organism-based; set-up: dose 2.5 mg/kg, route intravenous; outline: as §1
[6] = AUC (0 to infinity) in Sprague-Dawley rat at 2.5 mg/kg, po; format: ADME, organism-based; set-up: time infinity, dose 2.5 mg/kg, route oral; conditions: plasma; outline: as §1
[7] = AUC (0 to infinity) in Sprague-Dawley rat at 2.5 mg/kg, iv; format: ADME, organism-based; set-up: time infinity, dose 2.5 mg/kg, route intravenous; conditions: plasma; outline: as §1
[8] = AUC (0 to 72 hrs) in Sprague-Dawley rat at 2.5 mg/kg, po; format: ADME, organism-based; set-up: time < 72 hr, dose 2.5 mg/kg, route oral; conditions: plasma; outline: as §1
[9] = AUC (0 to 72 hrs) in Sprague-Dawley rat at 2.5 mg/kg, iv; format: ADME, organism-based; set-up: time < 72 hr, dose 2.5 mg/kg, route intravenous; conditions: plasma; outline: as §1
[10] = Elimination half life in Sprague-Dawley rat at 2.5 mg/kg, po; format: ADME, organism-based; set-up: dose 2.5 mg/kg, route oral; conditions: in vivo, read-out: beta t1/2 (converted); outline: as §1
[11] = Elimination half life in Sprague-Dawley rat at 2.5 mg/kg, iv; format: ADME, organism-based; set-up: dose 2.5 mg/kg, route intravenous; conditions: in vivo, read-out: beta t1/2 (converted); outline: as §1
[12] = Cmax in Sprague-Dawley rat at 2.5 mg/kg, po; format: ADME, organism-based; set-up: dose 2.5 mg/kg, route oral; conditions: in vivo; outline: as §1
[13] = Tmax in Sprague-Dawley rat at 2.5 mg/kg, po; format: ADME, organism-based; set-up: dose 2.5 mg/kg, route oral; conditions: in vivo; outline: as §1
CYP2D6 = CYP2D6 (Homo sapiens, UniProt P10635); experiment: Inhibition of CYP2D6 (unknown origin) at 10 uM relative to control; format: ADME
CYP3A4 = CYP3A4 (Homo sapiens, UniProt P08684); experiment: Inhibition of human recombinant CYP3A4 using dibenzylfluorescein as substrate at 10 uM preincubated for 20 mins prior to enzyme/substrate addition measured after 20 mins by fluorometric assay relative to control; format: ADME; conditions: recombinant CYP3A4, probe dibenzylfluorescein
Outline: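 Vivid fluorometric kit. Compounds were in acetonitrile, with an acetonitrile vehicle control. NADP-regenerating system (1.0 mM NADP+, 3.3 mM glucose-6-phosphate, 3.3 mM MgCl2, 0.4 U/mL G6PDH in 10 mM KPO4, pH 8.0) was preincubated with compound at 37 °C for 20 min. Then 0.5 pmol recombinant human CYP3A4 plus dibenzylfluorescein was added, 20 min, and the reaction was stopped. Background had enzyme/substrate added after the stop. Fluorescein read at ex 485/em 530 nm.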

[14] = Permeability of the compound at pH 7.4 at 500 uM after 16 hrs by PAMPA; format: ADME; conditions: pH 7.4, 16 h
Outline: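 PAMPA: the donor solution was diluted from a 1 mM DMSO stock into system buffer at pH 7.4. Lipid solution was applied to each filter membrane, and the receiver side held acceptor sink buffer. The plates were incubated 16 h at room temperature. Donor and receiver sides were analysed by UV spectrometry, and donor initial concentration was also measured.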

[15] = Octanol-water partition coefficient, log P of the compound by pH-metric method; format: physicochemical
[16] = Metabolic stability in rat liver microsomes assessed as compound remaining at […] after 1 hr; format: ADME, Microsome; conditions: read-out: Stability

Sequence of CYP3A4 (P08684 whole entry): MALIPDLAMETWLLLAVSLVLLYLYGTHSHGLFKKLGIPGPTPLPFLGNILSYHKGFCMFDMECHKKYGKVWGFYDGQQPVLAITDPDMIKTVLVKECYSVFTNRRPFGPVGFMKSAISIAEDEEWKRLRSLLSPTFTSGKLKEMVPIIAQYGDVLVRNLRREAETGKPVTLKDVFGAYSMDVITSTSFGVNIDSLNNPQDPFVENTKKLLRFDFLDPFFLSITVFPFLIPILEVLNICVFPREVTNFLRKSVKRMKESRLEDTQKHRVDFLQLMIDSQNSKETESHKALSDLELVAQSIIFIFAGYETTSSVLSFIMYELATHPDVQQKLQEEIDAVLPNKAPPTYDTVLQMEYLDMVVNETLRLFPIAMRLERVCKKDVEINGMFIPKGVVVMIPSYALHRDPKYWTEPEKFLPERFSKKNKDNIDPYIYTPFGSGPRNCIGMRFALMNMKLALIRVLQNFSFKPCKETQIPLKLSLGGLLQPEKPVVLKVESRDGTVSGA
Sequence of CYP2D6 (P10635 whole entry): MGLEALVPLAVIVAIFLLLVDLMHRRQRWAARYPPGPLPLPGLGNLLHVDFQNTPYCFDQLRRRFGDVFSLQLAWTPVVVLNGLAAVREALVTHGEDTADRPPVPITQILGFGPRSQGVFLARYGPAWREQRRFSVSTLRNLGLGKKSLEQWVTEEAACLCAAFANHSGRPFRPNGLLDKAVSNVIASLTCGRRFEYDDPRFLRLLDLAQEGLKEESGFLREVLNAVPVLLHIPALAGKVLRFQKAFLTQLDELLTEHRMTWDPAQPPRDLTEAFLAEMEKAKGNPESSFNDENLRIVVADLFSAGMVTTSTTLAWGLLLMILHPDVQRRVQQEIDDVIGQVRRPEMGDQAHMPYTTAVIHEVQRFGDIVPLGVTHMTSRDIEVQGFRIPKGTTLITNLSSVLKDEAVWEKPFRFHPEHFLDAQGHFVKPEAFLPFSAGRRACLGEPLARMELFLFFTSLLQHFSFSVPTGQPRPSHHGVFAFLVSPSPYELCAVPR

For `CCS(=O)(=O)Nc1cccc(-c2cc(=O)n(-c3ccc(C#N)cc3)nc2C)c1`, the IC50 (Androgen receptor) was 6.26 µM and the IC50 (LNCaP) was 39 µM.
With `CCS(=O)(=O)Nc1cccc(-c2cc(=O)n(-c3ccc(Cl)c(Cl)c3)nc2C)c1` the bioavailability [1] was 102%, the MRT [2] was 34.9 h and the MRT [3] was 26.9 h. For the same compound, the Vd [4] was 2.25 L/kg, the clearance [5] was 1.41 mL/min/kg and the AUC(0-inf) [6] was 30500 ng·h/mL. For the same compound, the AUC(0-inf) [7] was 29800 ng·h/mL, the AUC(0-t) at 72 h [8] was 26800 ng·h/mL and the AUC(0-t) at 72 h [9] was 27500 ng·h/mL. It also gave a half-life [10] of 21.6 h, a half-life [11] of 19.2 h and a Cmax [12] of 767 ng/mL. The Tmax [13] was 10.3 h, the inhibition at 10 µM (CYP2D6) was 0% and the inhibition at 20 min, 10 µM (CYP3A4) was 6.7%. The permeability [14] was “permeable”, the logP [15] was 3.82 and the IC50 (Androgen receptor) was 2.65 µM. It also gave an IC50 (LNCaP) of 11.6 µM and a remaining at 1 h [16] of over 99%.
Compound `CCS(=O)(=O)Nc1cccc(-c2cc(=O)n(-c3cc(Cl)cc(Cl)c3)nc2C)c1` has an IC50 (Androgen receptor) of 13.2 µM and an IC50 (LNCaP) of 22.9 µM.
For `CCS(=O)(=O)Nc1cccc(-c2cc(=O)n(-c3ccc(F)c(Cl)c3)nc2C)c1`, the IC50 (Androgen receptor) was 5.07 µM and the IC50 (LNCaP) was 26.7 µM.
With `CCS(=O)(=O)Nc1cccc(-c2cc(=O)n(-c3ccc4ccccc4c3)nc2C)c1` the IC50 (Androgen receptor) was 9.76 µM and the IC50 (LNCaP) was 18.3 µM.
`CC(O)(CS(=O)(=O)c1ccc(F)cc1)C(=O)Nc1ccc(C#N)c(C(F)(F)F)c1` (centres undefined) [BICALUTAMIDE] showed an IC50 (LNCaP) of 23.8 µM.
